Experimental data from ChEMBL document CHEMBL3826935, “Synthesis and Pharmacology of (Pyridin-2-yl)methanol Derivatives as Novel and Selective Transient Receptor Potential Vanilloid 3 Antagonists” (J Med Chem, 2016).

Target: T1, Transient receptor potential cation channel subfamily V member 3 (Homo sapiens) (UniProt Q8NET8)
T1 sequence (whole entry): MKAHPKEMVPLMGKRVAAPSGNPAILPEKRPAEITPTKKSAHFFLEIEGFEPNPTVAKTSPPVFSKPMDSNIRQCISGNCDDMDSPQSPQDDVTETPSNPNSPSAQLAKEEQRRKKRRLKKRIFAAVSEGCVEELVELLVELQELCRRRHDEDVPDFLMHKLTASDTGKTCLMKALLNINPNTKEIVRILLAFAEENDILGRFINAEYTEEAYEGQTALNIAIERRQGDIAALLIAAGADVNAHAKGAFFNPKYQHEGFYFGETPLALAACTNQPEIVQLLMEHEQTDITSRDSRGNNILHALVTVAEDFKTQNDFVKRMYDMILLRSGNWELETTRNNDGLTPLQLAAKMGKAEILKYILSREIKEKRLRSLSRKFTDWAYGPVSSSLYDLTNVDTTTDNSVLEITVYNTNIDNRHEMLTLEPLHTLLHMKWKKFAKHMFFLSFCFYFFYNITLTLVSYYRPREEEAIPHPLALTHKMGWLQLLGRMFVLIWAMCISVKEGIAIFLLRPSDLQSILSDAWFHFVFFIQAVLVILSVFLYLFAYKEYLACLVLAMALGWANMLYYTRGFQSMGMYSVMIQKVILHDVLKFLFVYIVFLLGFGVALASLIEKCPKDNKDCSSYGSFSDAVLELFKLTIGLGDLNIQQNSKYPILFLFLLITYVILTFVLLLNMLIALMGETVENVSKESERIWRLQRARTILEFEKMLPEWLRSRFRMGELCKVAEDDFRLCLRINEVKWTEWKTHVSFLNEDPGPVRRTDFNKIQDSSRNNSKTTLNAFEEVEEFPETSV
Test: Antagonist activity at human TRPV3 expressed in recombinant HEK293 cells assessed as inhibition of 2-APB induced calcium flux by FLIPR analysis
Format: cell-based
Conditions: not given; call rule not given here
How it was run: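 HEK293 cells stably expressing human TRPV3 (I25V variant), plated the day before in DMEM + 10% FBS at 37 °C, 5% CO2. Calcium 4 dye loaded in Ca/Mg-free HEPES D-PBS pH 7.4 for 1–2 h at room temperature. Compound dilutions added with 3 min baseline, then 2-APB at 60 µM final; Ca2+ flux read 3 min on FLIPR. Kb from at least duplicates, averaged across independent runs.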

Kb [µM]	Structure (SMILES)
1.87	O[C@H](c1ccccn1)[C@]1(c2ccc(C(F)(F)F)cc2)C[C@@H](O)C1
1.31	C[C@]1(O)C[C@](c2cccc(OC(F)(F)F)c2)([C@H](O)c2ccccn2)C1
0.08	O[C@H](c1ccccn1)[C@]1(c2cccc(OC(F)(F)F)c2)C[C@@H](O)C1
6.68	OC(c1ccccn1)C1(c2ccc(C(F)(F)F)cc2)CNC1 (configuration not stated)
0.63	OC(c1ccccn1)C1(c2ccc(Cl)c(Cl)c2)CCOC1 (configuration not stated)

More lines, now with the values behind:

Structure (SMILES)	Kb [µM]
OC(c1ncccc1F)C1(c2ccc(Cl)c(Cl)c2)CCC1 (racemic)	0.61
O[C@H](c1ccccn1)[C@]1(c2cccc(C(F)(F)F)c2)C[C@@H](O)C1	0.21
O[C@H](c1ccccn1)C1(c2ccc(OC(F)(F)F)cc2)CCC1	0.14
C[C@]1(O)C[C@@](c2ccc(C(F)(F)F)cc2)([C@H](O)c2ccccn2)C1	0.84

System: Liver microsome
Test: Unbound intrinsic clearance in rat liver microsomes after 5 hrs by LC-MS/MS analysis
Format: ADME
Conditions: not given
How it was run: (§1)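 Microsomal stability run in an automated high-throughput plate format. Intrinsic clearance corrected for nonspecific microsomal binding using measured unbound fraction (fu,mic), reported as unbound Clint in L/h/kg.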

CL free [L/h/kg]	Structure (SMILES)
3	O[C@H](c1ccccn1)[C@]1(c2ccc(C(F)(F)F)cc2)C[C@@H](O)C1
3	C[C@]1(O)C[C@](c2cccc(OC(F)(F)F)c2)([C@H](O)c2ccccn2)C1
13	O[C@H](c1ccccn1)[C@]1(c2cccc(OC(F)(F)F)c2)C[C@@H](O)C1
3	OC(c1ccccn1)C1(c2ccc(C(F)(F)F)cc2)CNC1 (configuration not stated)
59	OC(c1ccccn1)C1(c2ccc(Cl)c(Cl)c2)CCOC1 (configuration not stated)

Continued, compound first:

Structure (SMILES)	CL free [L/h/kg]
OC(c1ncccc1F)C1(c2ccc(Cl)c(Cl)c2)CCC1 (racemic)	180
O[C@H](c1ccccn1)[C@]1(c2cccc(C(F)(F)F)c2)C[C@@H](O)C1	6
O[C@H](c1ccccn1)C1(c2ccc(OC(F)(F)F)cc2)CCC1	63
C[C@]1(O)C[C@@](c2ccc(C(F)(F)F)cc2)([C@H](O)c2ccccn2)C1	9

System: Liver microsome
Test: Unbound intrinsic clearance in human liver microsomes after 5 hrs by LC-MS/MS analysis
Format: ADME
Conditions: not given
How it was run: as §1

CL free [L/h/kg]	Structure (SMILES)
2	O[C@H](c1ccccn1)[C@]1(c2ccc(C(F)(F)F)cc2)C[C@@H](O)C1
7	C[C@]1(O)C[C@](c2cccc(OC(F)(F)F)c2)([C@H](O)c2ccccn2)C1
7	O[C@H](c1ccccn1)[C@]1(c2cccc(OC(F)(F)F)c2)C[C@@H](O)C1
2	OC(c1ccccn1)C1(c2ccc(C(F)(F)F)cc2)CNC1 (configuration not stated)
25	OC(c1ccccn1)C1(c2ccc(Cl)c(Cl)c2)CCOC1 (configuration not stated)

Second part, the compound before the results:

Structure (SMILES)	CL free [L/h/kg]
OC(c1ncccc1F)C1(c2ccc(Cl)c(Cl)c2)CCC1 (racemic)	50
O[C@H](c1ccccn1)[C@]1(c2cccc(C(F)(F)F)c2)C[C@@H](O)C1	3
O[C@H](c1ccccn1)C1(c2ccc(OC(F)(F)F)cc2)CCC1	20
C[C@]1(O)C[C@@](c2ccc(C(F)(F)F)cc2)([C@H](O)c2ccccn2)C1	3

Organism: Rattus norvegicus
Test: Cardiotoxicity in rat assessed as increase in cardiac contractility at plasma concentration of 4.7 ug/ml
Format: toxicity, organism-based
Conditions: not given

Structure (SMILES)	Activity
O[C@H](c1ccccn1)[C@]1(c2ccc(C(F)(F)F)cc2)C[C@@H](O)C1	Non-toxic
C[C@]1(O)C[C@](c2cccc(OC(F)(F)F)c2)([C@H](O)c2ccccn2)C1	Non-toxic
O[C@H](c1ccccn1)[C@]1(c2cccc(OC(F)(F)F)c2)C[C@@H](O)C1	Non-toxic
O[C@H](c1ccccn1)[C@]1(c2cccc(C(F)(F)F)c2)C[C@@H](O)C1	Non-toxic
C[C@]1(O)C[C@@](c2ccc(C(F)(F)F)cc2)([C@H](O)c2ccccn2)C1	Non-toxic

Organism: Rattus norvegicus
Test: Cardiotoxicity in rat assessed as increase in mean arterial pressure
Format: toxicity, organism-based, Artery
Conditions: in vivo

Structure (SMILES)	Activity
O[C@H](c1ccccn1)[C@]1(c2ccc(C(F)(F)F)cc2)C[C@@H](O)C1	Non-toxic
C[C@]1(O)C[C@](c2cccc(OC(F)(F)F)c2)([C@H](O)c2ccccn2)C1	Non-toxic
O[C@H](c1ccccn1)[C@]1(c2cccc(OC(F)(F)F)c2)C[C@@H](O)C1	Non-toxic
O[C@H](c1ccccn1)[C@]1(c2cccc(C(F)(F)F)c2)C[C@@H](O)C1	Non-toxic
C[C@]1(O)C[C@@](c2ccc(C(F)(F)F)cc2)([C@H](O)c2ccccn2)C1	Non-toxic

Target: T2, Nuclear receptor subfamily 1 group I member 2 (Homo sapiens, UniProt O75469)
T2 sequence (O75469 whole entry): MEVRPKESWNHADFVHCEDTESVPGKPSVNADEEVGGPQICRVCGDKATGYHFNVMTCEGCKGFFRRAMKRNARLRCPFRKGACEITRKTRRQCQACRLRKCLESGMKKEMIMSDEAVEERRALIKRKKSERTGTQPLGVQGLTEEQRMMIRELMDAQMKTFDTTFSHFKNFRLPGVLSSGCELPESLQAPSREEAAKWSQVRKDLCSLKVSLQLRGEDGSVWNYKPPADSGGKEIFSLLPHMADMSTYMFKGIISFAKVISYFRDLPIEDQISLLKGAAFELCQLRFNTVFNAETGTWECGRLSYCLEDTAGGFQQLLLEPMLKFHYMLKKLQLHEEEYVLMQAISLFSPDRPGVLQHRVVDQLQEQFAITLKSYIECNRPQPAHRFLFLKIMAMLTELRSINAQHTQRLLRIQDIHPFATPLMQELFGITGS
Test: Activation of human PXR
Format: ADME
Conditions: human

Activity	Structure (SMILES)
Not Active	O[C@H](c1ccccn1)[C@]1(c2ccc(C(F)(F)F)cc2)C[C@@H](O)C1
Not Active	C[C@]1(O)C[C@](c2cccc(OC(F)(F)F)c2)([C@H](O)c2ccccn2)C1
Not Active	O[C@H](c1ccccn1)[C@]1(c2cccc(OC(F)(F)F)c2)C[C@@H](O)C1

The remaining lines, values behind:

Structure (SMILES)	Activity
O[C@H](c1ccccn1)[C@]1(c2cccc(C(F)(F)F)c2)C[C@@H](O)C1	Not Active
C[C@]1(O)C[C@@](c2ccc(C(F)(F)F)cc2)([C@H](O)c2ccccn2)C1	Not Active
